For assay [1], the system named is Mus musculus. The experiment in a line: Hypothermia induction in C57BL/6J mice at 50 mg/kg, ip. In kind it is functional, organism-based. Set-up: dose 50 mg/kg. Put shortly:
(§1)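 Male C57BL/6J mice, about 7-10 weeks old, dosed i.p. at 2, 10, 25 or 50 mg/kg. Vehicle was 100% DMSO, or 60-65% DMSO in saline for some compounds. Rectal temperature was taken before dosing and at 30, 60, 120, 180, 240 and 1440 min, with room at 19-21 °C. Groups were 2-4 mice, analysed by two-way ANOVA with Bonferroni post hoc tests (P < 0.05).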

In assay [2] the target is Trace amine-associated receptor 1 (Mus musculus, UniProt Q923Y8). As to the kind of experiment: Activity at mouse TAAR1 by measuring cAMP accumulation in HEK293 cells. In kind it is functional, cell-based. The method in brief:
(§2)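 HEK293 cells stably transfected with rat or mouse TAAR1, harvested and preincubated in Krebs-Ringer-HEPES with 200 µM IBMX. Then 1 h at 37 °C in KRH with 100 µM IBMX plus test compound, forskolin (10 µM) or DMSO vehicle. cAMP was measured by [³H]cAMP competitive binding after boiling, as % of forskolin control. EC₅₀ came from concentration-response curves, triplicate runs, averaged over experiments.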

Assay [3] deals with Trace amine-associated receptor 1 (Rattus norvegicus, UniProt Q923Y9). The experiment in a line: Activity at rat TAAR1 by measuring cAMP accumulation in HEK293 cells. In kind it is functional, cell-based. Put shortly:
as §2
Background: Changes in cAMP serve as a functional read-out for many G protein-coupled receptors.

The test system of assay [4] is Mus musculus. The experiment in a line: Efficacy for hypothermia induction in ip dosed C57BL/6J mice. In kind it is functional. Put shortly:
as §1

pEC50: −log10 of the molar value. Active and inactive are the calls of the source. The calls are words filed in the database; no cut-off is given here. Some results are limits rather than exact numbers.

Chain of Trace amine-associated receptor 1 (Mus musculus, UniProt Q923Y8) (Q923Y8 whole entry): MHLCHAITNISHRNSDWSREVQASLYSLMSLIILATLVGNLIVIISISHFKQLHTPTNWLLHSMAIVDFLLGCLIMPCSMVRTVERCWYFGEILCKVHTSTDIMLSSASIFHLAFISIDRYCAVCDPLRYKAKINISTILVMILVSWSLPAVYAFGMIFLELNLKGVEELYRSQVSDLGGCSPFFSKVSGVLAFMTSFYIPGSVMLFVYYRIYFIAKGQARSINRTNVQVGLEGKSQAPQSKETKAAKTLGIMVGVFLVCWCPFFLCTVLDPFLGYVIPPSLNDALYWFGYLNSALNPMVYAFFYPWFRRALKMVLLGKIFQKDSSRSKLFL
Chain of Trace amine-associated receptor 1 (Rattus norvegicus, UniProt Q923Y9) (Q923Y9 whole entry): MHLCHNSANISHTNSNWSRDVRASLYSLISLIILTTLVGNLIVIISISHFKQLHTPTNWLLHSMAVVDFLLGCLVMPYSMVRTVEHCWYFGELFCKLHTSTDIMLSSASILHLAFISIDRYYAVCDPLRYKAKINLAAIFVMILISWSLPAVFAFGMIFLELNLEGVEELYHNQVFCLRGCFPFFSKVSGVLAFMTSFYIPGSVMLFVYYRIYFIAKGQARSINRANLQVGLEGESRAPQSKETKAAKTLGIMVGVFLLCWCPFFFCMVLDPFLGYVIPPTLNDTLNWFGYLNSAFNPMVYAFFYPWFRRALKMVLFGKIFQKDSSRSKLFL

One may read the pEC50 as the EC50 on a negative log10 scale, so that one unit is a factor of ten. Low values mean a high EC50, high ones a low EC50. In the case of `Cc1cc(CCN)ccc1Oc1ccc(O)cc1`, the result in assay [1] was Active. Also, the pEC50 was 6.94 in assay [2] and 7.48 in assay [3].

Regarding `CCCCNCCc1ccc(OCc2ccccc2)cc1`, the pEC50 in assay [2] and in assay [3] was less than 6.00 in each case.

For the compound `NCCc1ccc(OCCCCc2ccccc2)cc1`, the results for the pEC50 in assay [2] and in assay [3] were 7.10 and 7.37, respectively.

Turning to `CCCNCCc1ccc(OCc2ccccc2)cc1`, the pEC50 in assay [2] and in assay [3] was less than 6.00 each time.

Turning to `CNCCc1ccc(OCc2ccccc2)cc1`, the pEC50 in assay [2] was 7.27; in assay [3] it was 6.92.

As to `NCCc1ccc(OCc2ccccc2)cc1`, the pEC50 is 6.77 in assay [2] and 6.68 in assay [3].

For `CNCCc1ccc(OCc2ccccc2)c(I)c1`, the pEC50 is 6.97 in assay [2] and 7.17 in assay [3].

Regarding `CN(C)CCc1ccc(OCc2ccccc2)cc1`, the results for the pEC50 in assay [2] and in assay [3] were 6.72 and less than 6.00, respectively.

For the compound `CCNCCc1ccc(OCc2ccccc2)cc1`, the pEC50 is 7.15 in assay [2] and less than 6.00 in assay [3].

Regarding `OCCc1ccc(Oc2ccc(O)cc2)c(I)c1`, the negative-log EC50 (pEC50) in assay [2] and in assay [3] was less than 6.00 throughout.

Turning to `Cc1cc(C)cc(COc2ccc(CCN)cc2)c1`, the values for the pEC50 in assay [2] and in assay [3] were 7.01 and 6.86, respectively.

For the compound `NCCc1ccc(Oc2cc(I)c(O)c(I)c2)cc1`, the pEC50 in assay [2] and in assay [3] was less than 6.00 in each case.

`CNCCc1ccc(Oc2ccc(OC)cc2)c(I)c1`: the pEC50 in assay [2] is less than 6.00; in assay [3], 6.97.

As to `NCCc1ccc(OCc2ccc(C(F)(F)F)cc2)c(I)c1`, the pEC50 in assay [2] was 6.55; in assay [3], less than 6.00.

Regarding `COc1cccc(COc2ccc(CCN)cc2)c1`, the figures for the pEC50 in assay [2] and in assay [3] were 6.71 and 6.85, respectively.

In the case of `NCCc1ccc(OCc2c(F)c(F)c(F)c(F)c2F)cc1`, the pEC50 in assay [2] and in assay [3] was less than 6.00 each time.

Regarding `CNCCc1ccc(Oc2ccc(C(F)(F)F)cc2)c(I)c1`, the negative-log EC50 (pEC50) in assay [2] and in assay [3] was less than 6.00 each time.

With `NCCc1ccc(OCc2ccc([N+](=O)[O-])cc2)cc1`, the pEC50 was 7.67 in assay [2] and 7.19 in assay [3].

`NCCc1cc(I)c(Oc2ccc(O)cc2)c(I)c1`: the pEC50 in assay [2] is 6.43.

Consider `NCCc1ccc(Oc2ccccc2)cc1`, for which the pEC50 was 6.53 in assay [2] and 7.42 in assay [3].

For `COc1cc(COc2ccc(CCN)cc2)cc(OC)c1`, the pEC50 was 6.91 in assay [2] and 6.48 in assay [3].

Consider `NCCc1cc(I)c(Oc2ccc(O)c(I)c2)c(I)c1`, for which the pEC50 in assay [2] is less than 6.00.

`NCCc1ccc(OCc2ccccc2)c(I)c1`: the pEC50 in assay [2] is 6.66; in assay [3], 7.11.

In general, ED50 refers to the dose that gives a 50% effect, or the effect in half of the subjects. High values mean weaker potency, low ones greater potency. For the compound `NCCc1ccc(Oc2ccccc2)c(I)c1`, in assay [1], the outcome was Active. The pEC50 in assay [2] was 7.46; in assay [3], 8.62. Besides, the ED50 in assay [4] is 30 µmol/kg.

For `NCCc1ccc(Oc2ccc(O)cc2)cc1` [THYRONAMINE], in assay [2], the negative-log EC50 (pEC50) was 6.00.

`CNCCc1ccc(Oc2ccc(F)cc2)c(I)c1`: in assay [1], the result was Active. Further, the pEC50 in assay [2] was 7.49; in assay [3], 8.57.

`NCCc1ccc(OCCCc2ccccc2)cc1`: the pEC50 is 6.99 in assay [2] and 7.05 in assay [3].

As for `NCCc1ccc(OCCc2ccccc2)cc1`, the pEC50 in assay [2] was 6.68; in assay [3], 6.69.

Consider `NCCc1ccc(OCc2ccc(C(F)(F)F)cc2)cc1`, for which the figures for the pEC50 in assay [2] and in assay [3] were 7.69 and 7.26, respectively.

In assay [2], `NCCc1ccc(Oc2ccc(O)c(I)c2)c(I)c1` had a pEC50 of 6.00.

Regarding `NCCc1ccc(Oc2cc(I)c(O)c(I)c2)c(I)c1`, the pEC50 in assay [2] and in assay [3] was less than 6.00 each time.

In the case of `CNCCc1ccc(OCc2ccc(C(F)(F)F)cc2)cc1`, the result in assay [1] was Active. Further, the results for the pEC50 in assay [2] and in assay [3] were 7.92 and 7.21, respectively.

The compound `NCCc1cc(I)c(Oc2cc(I)c(O)c(I)c2)c(I)c1` gave a pEC50 in assay [2] of less than 6.00.

As for `NCCc1ccc(OCC(=O)c2ccccc2)cc1`, the pEC50 in assay [2] is 7.08; in assay [3], 6.51.

For `NCCc1ccc(OCc2ccc(F)cc2)cc1`, the pEC50 was 7.41 in assay [2] and 7.14 in assay [3].

`NCCc1ccc(Oc2ccc(O)c(I)c2)cc1`: the pEC50 in assay [2] is less than 6.00; in assay [3] it was 6.10.

Consider `CNCCc1ccc(Oc2ccc(O)cc2)c(I)c1`, for which the pEC50 is 6.66 in assay [2] and 7.74 in assay [3].

Consider `c1ccc(CNCCc2ccc(OCc3ccccc3)cc2)cc1`, for which the pEC50 in assay [2] and in assay [3] was less than 6.00 in each case.

The values above are taken from ChEMBL document CHEMBL1149397, “Trace amine-associated receptor agonists: synthesis and evaluation of thyronamines and related analogues” (J Med Chem, 2006).
